Reference: ChEMBL document CHEMBL1125497, “Synthesis and anticonvulsant activity of enaminones” (J Med Chem, 1992)

How the values were obtained:
[1] = Dose producing neurotoxic effects in 50% of the CF1 mice after intraperitoneal administration.; assay type: ADME; conditions: CF1, mouse, in vivo, ip
How it was run: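 Phase II quantification in CF1 male mice (ca. 24–34 g), dosing ip or po in 0.5% methylcellulose suspension. ED50 is protection from tonic hind limb extension in MES. TD50 is rotorod neurotoxicity. Both were read at time of peak effect and derived by Litchfield–Wilcoxon with 95% confidence limits.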

[2] = Antiepileptic activity in male CF1 mice 30 min after administration measured in subcutaneous pentylenetetrazole (scMet) test at a dose of 300 mg/kg (no. of animals treated /protected); activity value is 0/1; assay type: functional, Mus musculus
[3] = Antiepileptic activity in male CF1 mice 30 min after administration measured in subcutaneous pentylenetetrazole (scMet) test at a dose of 100 mg/kg (no. of animals treated /protected); activity value is 0/1; assay type: functional, Mus musculus
[4] = Antiepileptic activity in male CF1 mice 4 hr after administration measured in maximum electroshock seizure(MES) test at a dose of 100 mg/kg (no. of animals treated /protected); activity value is 0/3; assay type: functional, Mus musculus
[5] = Antiepileptic activity in male CF1 mice 30 min after administration measured in maximum electroshock seizure(MES) test at a dose of 100 mg/kg (no. of animals treated /protected); activity value is 2/3; assay type: functional, Mus musculus
[6] = Antiepileptic activity in male CF1 mice 30 min after administration measured in maximum electroshock seizure(MES) test at a dose of 300 mg/kg (no. of animals treated /protected); activity value is 1/1; assay type: functional, Mus musculus
[7] = Time of peak anticonvulsant effect in CF1 mice; assay type: functional, Mus musculus
How it was run: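 Male CF1 mice (ca. 24–34 g), compound in 0.5% methylcellulose suspension given ip or po; time (h) at which MES protection (against tonic hind limb extension) peaked was recorded and used for ED50 determination.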

[8] = Time of peak neurotoxic effect in CF1 mice; assay type: ADME; conditions: mouse, in vivo
How it was run: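 Male CF1 mice (ca. 24–34 g), compound ip in 0.5% methylcellulose suspension; neurological deficit assessed by rotorod test, time (h) of peak neurotoxic effect recorded for TD50 determination.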

[9] = Antiepileptic activity in male CF1 mice 4 hr after administration measured in neurological toxicity (Tox) test at a dose of 300 mg/kg (no. of animals treated /protected); activity value is 0/2; assay type: functional, Mus musculus
[10] = Antiepileptic activity in male CF1 mice 4 hr after administration measured in subcutaneous pentylenetetrazole (scMet) test at a dose of 300 mg/kg (no. of animals treated /protected); activity value is 0/1; assay type: functional, Mus musculus
[11] = Dose at which anticonvulsant activity was observed in mice; assay type: functional, Mus musculus
[12] = Antiepileptic activity in male CF1 mice 0.25 hr after oral administration measured in maximum electroshock seizure(MES) test at a dose of 50 mg/kg (no. of animals treated /protected); activity value is 2/4; assay type: functional, Mus musculus
[13] = Antiepileptic activity in male CF1 mice 0.25 hr after oral administration measured in neurological toxicity (Tox) test at a dose of 50 mg/kg (no. of animals treated /protected); activity value is 0/4; assay type: functional, Mus musculus
[14] = Antiepileptic activity in male CF1 mice 0.5 hr after oral administration measured in neurological toxicity (Tox) test at a dose of 50 mg/kg (no. of animals treated /protected); activity value is 0/4; assay type: functional, Mus musculus
[15] = Antiepileptic activity in male CF1 mice 1 hr after oral administration measured in neurological toxicity (Tox) test at a dose of 50 mg/kg (no. of animals treated /protected); activity value is 0/4; assay type: functional, Mus musculus
[16] = Antiepileptic activity in male CF1 mice 4 hr after oral administration measured in neurological toxicity (Tox) test at a dose of 50 mg/kg (no. of animals treated /protected); activity value is 0/4; assay type: functional, Mus musculus
[17] = tested on: Rattus norvegicus; assay: Average seizure score for the rat cornea 0.5 hr after peroral administration of 0 mg/kg of compound; assay type: functional; conditions: route oral
How it was run: (§1)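 Sprague-Dawley rats (85–95 g initial) were kindled with 4 s, 8 mA corneal stimulations (butacaine anesthesia) to 10 consecutive stage 5 seizures. After a vehicle shock and a 2-day shock-free period, test drug was given ip or po and a single shock applied at time of peak effect. Seizures were scored on a modified Racine 0–5 scale. ED50 is the dose reducing severity by 50% (Litchfield–Wilcoxon).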

[18] = tested on: Rattus norvegicus; assay: Average seizure score for the rat cornea 0.5 hr after peroral administration of 50 mg/kg of compound; assay type: functional; conditions: route oral; how it was run: as §1
[19] = tested on: Rattus norvegicus; assay: Dose reducing the seizure severity in rat cornea 0.5 hr after peroral administration.; assay type: ADME, organism-based; conditions: po; how it was run: as §1
[20] = Protective index was measured as TD50/ED50; assay type: ADME; conditions: read-out: PI
[21] = tested on: Rattus norvegicus; assay: Per oral dose (50 mg/Kg) reducing rat corneal kindling 0.5 hr after administration.; assay type: functional; how it was run: as §1
[22] = tested on: Rattus norvegicus; assay: Per oral dose (0 mg/Kg) reducing rat corneal kindling 0.5 hr after administration.; assay type: functional; how it was run: as §1
[23] = Oral dose producing neurotoxic effects in 50% of rats; assay type: ADME, organism-based; conditions: rat, in vivo
How it was run: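 Phase VI screen in male Sprague-Dawley rats dosed orally. MES protection and rotorod toxicity were scored as animals responding over animals tested at 0.25, 0.5, 1, 2 and 4 h.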

[24] = Protective index was measured as TD50/ED50 in rat on oral administration; assay type: ADME, organism-based; conditions: in vivo, read-out: PI
[25] = Antiepileptic activity in male CF1 mice 0.5 hr after oral administration measured in maximum electroshock seizure(MES) test at a dose of 10 mg/kg (no. of animals treated /protected); activity value is 4/4; assay type: functional, Mus musculus
[26] = Antiepileptic activity in male CF1 mice 1 hr after oral administration measured in maximum electroshock seizure(MES) test at a dose of 10 mg/kg; activity value is 4/4; assay type: functional, Mus musculus
[27] = Antiepileptic activity in male CF1 mice 0.25 hr after oral administration measured in maximum electroshock seizure(MES) test at a dose of 10 mg/kg (no. of animals treated /protected); activity value is 3/4; assay type: functional, Mus musculus
[28] = Antiepileptic activity in male CF1 mice 2 hr after oral administration measured in maximum electroshock seizure(MES) test at a dose of 10 mg/kg (no. of animals treated /protected); activity value is 4/4; assay type: functional, Mus musculus
[29] = Antiepileptic activity in male CF1 mice 4 hr after oral administration measured in maximum electroshock seizure(MES) test at a dose of 10 mg/kg (no. of animals treated /protected); activity value is 3/4; assay type: functional, Mus musculus
[30] = Antiepileptic activity in male CF1 mice 4 hr after oral administration measured in neurological toxicity (Tox) test at a dose of 10 mg/kg (no. of animals treated /protected); activity value is 0/4; assay type: functional, Mus musculus
[31] = tested on: Rattus norvegicus; assay: Average seizure score for the rat cornea 0.5 hr after peroral administration of 20 mg/kg of compound; assay type: functional; conditions: route oral; how it was run: as §1
[32] = tested on: Rattus norvegicus; assay: Per oral dose (40 mg/Kg) reducing rat corneal kindling 0.5 hr after administration.; assay type: functional; how it was run: as §1
[33] = tested on: Rattus norvegicus; assay: Per oral dose (20 mg/Kg) reducing rat corneal kindling 0.5 hr after administration.; assay type: functional; how it was run: as §1

| SMILES | Activity [2] | Activity [3] | Activity [4] | Activity [6] | TPE [7] | TPE [8] | Activity [9] | Activity [10] | Dose [11] | Average seizure score [17] | Average seizure score [18] | selectivity ratio [20] | Reduction [21] [%] | Reduction [22] [%] | TD50 [23] [mg/kg] | other results |
| --- | --- | --- | --- | --- | --- | --- | --- | --- | --- | --- | --- | --- | --- | --- | --- | --- |
| COC(=O)C1C(=O)C=C(NCc2ccccc2)CC1C (centres undefined) | 0 | 0 | 0 | 1 | 0.5 | 1 | 0 | 0 | <=100 mg kg-1 | 5 | 3.6 | 7.7 | 29 | 0 | > 500 | TD50 [1]: > 500 mg/kg; Activity [5]: 2; Activity [12]: 2; Activity [13]: 0; Activity [14]: 0; Activity [15]: 0; Activity [16]: 0; ED50 ([19]; Rattus norvegicus, Cornea): 78.3 mg/kg; selectivity ratio [24]: 18.7 |
| COC(=O)C1C(=O)C=C(Nc2ccc(Cl)cc2)CC1C (centres undefined) | 0 | 0 | 0 | 1 | 0.5 | 2 | 0 | 0 | <=100 mg kg-1 | 4.9 | 1.7 | 9.7 | 67 | 0 | > 380 | Activity [25]: 4; Activity [26]: 4; Activity [27]: 3; Activity [28]: 4; Activity [29]: 3; Activity [30]: 0; Average seizure score [31]: 3; ED50 ([19]; rat, in vivo): 34.2 mg/kg; Reduction [32]: 49%; Reduction [33]: 40% |
